Results collected from several papers.
Compare with care: the assays were run in different laboratories.
MAP3K9: Mitogen-activated protein kinase kinase kinase 9 (MAP3K9, Homo sapiens, UniProt P80192)
PTGS1: Prostaglandin G/H synthase 1 (PTGS1, Ovis aries, UniProt P05979)

Cc1nn(CC(F)(F)F)cc1Nc1ncc(C2CC2)c(NCCc2c[nH]cn2)n1
remaining activity (MAP3K9; enzyme activity; inhibitor; radiometric; 1 µM): 72%

Cc1cnc(Nc2ccc(OCCN3CCCC3)cc2)nc1Nc1cccc(S(=O)(=O)NC(C)(C)C)c1
ΔTm (Transcription initiation factor TFIID subunit 1-like, BD2 (TAF1L, Homo sapiens, UniProt Q8IZX4); thermal stability; DSF; 10 µM): 0.91 °C

Cc1ccc(C(=O)Nc2ccc(CN3CCN(C)CC3)c(C(F)(F)F)c2)cc1C#Cc1cnc2cccnn12
remaining activity (Mitogen-activated protein kinase kinase kinase 6 (MAP3K6, Homo sapiens, UniProt O95382); enzyme activity; inhibitor; 23.5 nM): 79%

C[S+]([O-])c1ccc(-c2nc(-c3ccncc3)c(-c3ccc(F)cc3)[nH]2)cc1 (stereo not shown)
ΔTm (Transcription initiation factor TFIID subunit 1, BD1 (TAF1, Homo sapiens, UniProt P21675); thermal stability; DSF; 10 µM): -0.19 °C

Cc1nn(CC(F)(F)F)cc1Nc1ncc(Br)c(NCCCNC(=O)C2CCC2)n1
remaining activity (MAP3K9; enzyme activity; inhibitor; radiometric; 1 µM): 21%

CCCOc1ccc(OC)c(F)c1C(=O)c1ccc(C(=O)N[C@@H]2CNC[C@H]2NC(=O)c2ccc3[nH]ncc3c2)cc1
remaining activity (Serine/threonine-protein kinase MRCK alpha (CDC42BPA, Homo sapiens, UniProt Q5VT25); enzyme activity; inhibitor; 0.1 µM): 66%

CCCCC#CCNC(=O)c1ccccc1SC(C)=O
kinact (PTGS1; enzyme activity; inhibitor): 0.000367 s⁻¹

Cc1nn(CC(F)(F)F)cc1Nc1ncc(C2CC2)c(NCCCNC(=O)C2CCC2)n1
remaining activity (Serine/threonine-protein kinase MARK1 (MARK1, Homo sapiens, UniProt Q9P0L2); enzyme activity; inhibitor; radiometric; 1 µM): 79%

NS(=O)(=O)c1ccc(Nc2nc(-c3ccc(F)cc3)c3ccccc3n2)cc1
remaining binding (Peregrin (BRPF1, Homo sapiens, UniProt P55201); binding; competition with immobilised ligand; 1 µM): 76%

CCCCCCNC(=O)c1ccccc1SC(C)=O
kinact (PTGS1; enzyme activity; inhibitor; mass spectrometry): 0.0103 s⁻¹

Oc1ccc(-c2nc(-c3ccncc3)c(-c3ccc(F)cc3)[nH]2)cc1
ΔTm (Transcription initiation factor TFIID subunit 1, BD2 (TAF1, Homo sapiens, UniProt P21675); thermal stability; DSF; 10 µM): -0.06 °C

Cc1ccc(C(=O)NCc2ccsc2)cc1C#Cc1cn(C(C)C)c2ncnc(N)c12
activity vs control (Transcription initiation factor TFIID subunit 1-like (TAF1L, Homo sapiens, UniProt Q8IZX4); enzyme activity; inhibitor; 1 µM): 91%

Cc1cc2c(cc1N1C(=O)c3cccc4c(Cl)ccc(c34)C1=O)n(C)c(=O)n2C
ΔTm (Bromodomain adjacent to zinc finger domain protein 2B, bromodomain (BAZ2B, Homo sapiens, UniProt Q9UIF8); thermal stability; DSF; 10 µM): 0.6 °C
